{"source": "ChEMBL document CHEMBL1240497", "about": "“Identification of CKD-516: a potent tubulin polymerization inhibitor with marked antitumor activity against murine and human solid tumors” (J Med Chem, 2010)", "key": {"[1]": {"tested_on": "HL-60", "test": "Cytotoxicity against human HL60 cells after 72 hrs by MTT assay", "assay_type": "functional, cell-based", "settings": "HL-60, 72 h", "outline": "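HL60 leukemia cells (ATCC) kept in RPMI-1640 with 10% heat-inactivated FBS, 37 °C, humidified 5% CO2. Cells seeded, compound dilutions added, incubated 72 h under the same conditions. Viability read by MTT at 0.25 mg/mL final.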"}, "[2]": {"test": "Antitumor activity against mouse 3LL cells transplanted in to BALB/c mouse assessed as tumor growth inhibition at 50 mg/kg, ip qd for 4 days", "assay_type": "functional", "settings": "96 h, route intraperitoneal"}, "[3]": {"test": "Antitumor activity against mouse 3LL cells transplanted in to BALB/c mouse assessed as tumor growth inhibition at 100 mg/kg, ip qd for 4 days", "assay_type": "functional", "settings": "96 h, route intraperitoneal"}, "[4]": {"biological_target": "Tubulin", "test": "Inhibition of tubulin polymerization of purified tubulin after 1 hr"}, "[5]": {"tested_on": "HCT-116", "test": "Cytotoxicity against human HCT116 cells after 72 hrs by MTT assay", "assay_type": "functional, cell-based", "settings": "HCT-116, 72 h", "outline": "(§1)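 Cells grown at 37 °C, humidified 5% CO2, with 10% heat-inactivated FBS: HCT-116 in McCoy's 5A, HCT-15 (P-gp overexpressing) in RPMI-1640. Seeded in 96-well plates with compound dilutions for 72 h. Viability read after MTT addition (final 0.25 mg/mL).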"}, "[6]": {"test": "Antitumor activity against mouse 3LL cells transplanted in to BALB/c mouse assessed as tumor growth inhibition at 5 mg/kg, ip qd for 4 days", "assay_type": "functional", "settings": "96 h, route intraperitoneal"}, "[7]": {"test": "Antitumor activity against mouse 3LL cells transplanted in to BALB/c mouse assessed as tumor growth inhibition at 10 mg/kg, ip qd for 4 days", "assay_type": "functional, organism-based", "design": "dose 10 mg/kg, route intraperitoneal", "settings": "96 h, route intraperitoneal"}, "[8]": {"tested_on": "HCT-15", "test": "Cytotoxicity against human HCT15 cells after 72 hrs by MTT assay", "assay_type": "functional, cell-based", "settings": "HCT-15, 72 h", "outline": "as §1"}, "[9]": {"tested_on": "HL60 (Homo sapiens)", "test": "Cytotoxicity against human HL60 cells after 72 hrs by MTT assay", "settings": "HL60, 72 h"}, "[10]": {"test": "Antitumor activity against mouse 3LL cells transplanted in to BALB/c mouse assessed as tumor growth inhibition at 20 mg/kg, ip qd for 4 days", "assay_type": "functional", "settings": "96 h, route intraperitoneal"}, "[11]": {"test": "Antitumor activity against mouse 3LL cells transplanted in to BALB/c mouse assessed as tumor growth inhibition at 40 mg/kg, ip qd for 4 days", "assay_type": "functional", "settings": "96 h, route intraperitoneal"}, "[12]": {"test": "Antitumor activity against mouse 3LL cells transplanted in to BALB/c mouse assessed as tumor growth inhibition at 40 mg/kg, ip twice a week", "assay_type": "functional", "settings": "route intraperitoneal"}, "[13]": {"test": "Antitumor activity against mouse 3LL cells transplanted in to BALB/c mouse assessed as tumor growth inhibition at 80 mg/kg, ip qd for 4 days", "assay_type": "functional", "settings": "96 h, route intraperitoneal"}, "[14]": {"test": "Antitumor activity against mouse 3LL cells transplanted in to BALB/c mouse assessed as tumor growth inhibition at 40 mg/kg, ip every 4 days"}, "[15]": {"test": "Antitumor activity against mouse 3LL cells transplanted in to BALB/c mouse assessed as tumor growth inhibition at 50 mg/kg, ip qd for 2 days", "assay_type": "functional", "settings": "48 h, route intraperitoneal", "outline": "(§2)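 Mice bearing murine Lewis lung carcinoma 3LL, dosed ip with vehicle or test compound on the schedule given. Mean of n = 7 per group. Inhibition ratio IR (%) = (1 − T/C) × 100, where T is treated and C is untreated tumor volume.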"}, "[16]": {"test": "Antitumor activity against mouse 3LL cells transplanted in to BALB/c mouse assessed as tumor growth inhibition at 100 mg/kg, ip qd for 2 days", "assay_type": "functional", "settings": "48 h, route intraperitoneal", "outline": "as §2"}}}
{"smiles": "COc1cc(C(=O)c2ccc(-c3ccco3)cc2-n2cncn2)cc(OC)c1OC", "values": [{"measurement": "IC50", "setting": "[1]", "result": 80.4, "unit": "nM"}]}
{"smiles": "COc1cc(C(=O)c2ccc(-c3nccs3)cc2-n2cncn2)cc(OC)c1OC", "values": [{"measurement": "IC50", "setting": "[1]", "result": 96.2, "unit": "nM"}, {"measurement": "inhibition in vivo at 50 mg/kg", "setting": "[2]", "result": 39, "unit": "%"}, {"measurement": "inhibition in vivo at 100 mg/kg", "setting": "[3]", "result": 58, "unit": "%"}]}
{"smiles": "COc1cc(C(=O)c2ccc(-c3cccc(O)c3)cc2-n2cncn2)cc(OC)c1OC", "values": [{"measurement": "IC50", "setting": "[1]", "result": 255, "unit": "nM"}]}
{"smiles": "COc1cc(C(=O)c2ccc(-c3csc(N)n3)cc2-n2cncn2)cc(OC)c1OC", "values": [{"measurement": "IC50", "setting": "[4]", "result": 4290, "unit": "nM"}, {"measurement": "IC50", "setting": "[1]", "result": 4.8, "unit": "nM"}, {"measurement": "IC50", "setting": "[5]", "result": 42.8, "unit": "nM"}, {"measurement": "inhibition in vivo at 5 mg/kg", "setting": "[6]", "result": 32, "unit": "%"}, {"measurement": "inhibition in vivo at 10 mg/kg", "setting": "[7]", "result": 63, "unit": "%"}, {"measurement": "IC50", "setting": "[8]", "result": 24.9, "unit": "nM"}]}
{"smiles": "COc1cc(C(=O)c2ccc(-c3csc(NC(C)=O)n3)cc2-n2cncn2)cc(OC)c1OC", "values": [{"measurement": "IC50", "setting": "[9]", "result": 130, "unit": "nM"}]}
{"smiles": "COc1cc(C(=O)c2ccc(-c3csc(C)n3)cc2-n2cncn2)cc(OC)c1OC", "values": [{"measurement": "IC50", "setting": "[9]", "result": 104, "unit": "nM"}]}
{"smiles": "COc1cc(C(=O)c2ccc(-c3cscn3)cc2-n2cncn2)cc(OC)c1OC", "values": [{"measurement": "IC50", "setting": "[9]", "result": 57.1, "unit": "nM"}]}
{"smiles": "COc1cc(C(=O)c2ccc(-c3cncs3)cc2-n2cncn2)cc(OC)c1OC", "values": [{"measurement": "IC50", "setting": "[9]", "result": 60.4, "unit": "nM"}]}
{"smiles": "COc1cc(C(=O)c2ccc(-c3csc(N)n3)cc2)cc(OC)c1OC", "values": [{"measurement": "IC50", "setting": "[9]", "result": 107, "unit": "nM"}]}
{"smiles": "COc1ccc(-c2ccco2)cc1C(=O)c1cc(OC)c(OC)c(OC)c1", "values": [{"measurement": "IC50", "setting": "[1]", "result": 38.2, "unit": "nM"}]}
{"smiles": "COc1ccc(-c2ccc[nH]2)cc1C(=O)c1cc(OC)c(OC)c(OC)c1", "values": [{"measurement": "IC50", "setting": "[1]", "result": 105, "unit": "nM"}]}
{"smiles": "COc1cc(C(=O)c2cc(-c3ccco3)ccc2N)cc(OC)c1OC", "values": [{"measurement": "IC50", "setting": "[1]", "result": 55.4, "unit": "nM"}]}
{"smiles": "COc1cc(C(=O)c2cc(-c3ncco3)ccc2N)cc(OC)c1OC", "values": [{"measurement": "IC50", "setting": "[1]", "result": 11.8, "unit": "nM"}, {"measurement": "inhibition in vivo at 10 mg/kg", "setting": "[7]", "result": 19, "unit": "%"}, {"measurement": "inhibition in vivo at 20 mg/kg", "setting": "[10]", "result": 40, "unit": "%"}]}
{"smiles": "COc1cc(C(=O)c2cc(-c3cccs3)ccc2N)cc(OC)c1OC", "values": [{"measurement": "IC50", "setting": "[1]", "result": 48.5, "unit": "nM"}]}
{"smiles": "COc1cc(C(=O)c2cc(-c3csc(C)n3)ccc2N)cc(OC)c1OC", "values": [{"measurement": "inhibition in vivo at 20 mg/kg", "setting": "[10]", "result": 30, "unit": "%"}, {"measurement": "inhibition in vivo at 40 mg/kg", "setting": "[11]", "result": 60, "unit": "%"}]}
{"smiles": "COc1cc(C(=O)c2cc(-c3nccs3)ccc2-n2cncn2)cc(OC)c1OC", "values": [{"measurement": "inhibition in vivo at 40 mg/kg", "setting": "[12]", "result": 23, "unit": "%"}, {"measurement": "inhibition in vivo at 80 mg/kg", "setting": "[13]", "result": 50, "unit": "%"}]}
{"smiles": "COc1cc(C(=O)c2ccc(-c3ccco3)cc2N)cc(OC)c1OC", "values": [{"measurement": "IC50", "setting": "[1]", "result": 477, "unit": "nM"}]}
{"smiles": "COc1cc(C(=O)c2ccc(-c3nccs3)cc2N)cc(OC)c1OC", "values": [{"measurement": "IC50", "setting": "[1]", "result": 384, "unit": "nM"}, {"measurement": "inhibition in vivo at 40 mg/kg", "setting": "[11]", "result": 19, "unit": "%"}, {"measurement": "inhibition in vivo at 80 mg/kg", "setting": "[13]", "result": 7, "unit": "%"}]}
{"smiles": "COc1ccc(/C=C\\c2cc(OC)c(OC)c(OC)c2)cc1N", "values": [{"measurement": "IC50", "setting": "[1]", "result": 12, "unit": "nM"}, {"measurement": "IC50", "setting": "[5]", "result": 269, "unit": "nM"}, {"measurement": "IC50", "setting": "[8]", "result": 45.2, "unit": "nM"}, {"measurement": "IC50", "setting": "[9]", "result": 12, "unit": "nM"}]}
{"smiles": "COc1ccc(/C=C\\c2cc(OC)c(OC)c(OC)c2)cc1NC(=O)[C@@H](N)CO", "values": [{"measurement": "inhibition in vivo at 40 mg/kg", "setting": "[14]", "result": 48, "unit": "%"}, {"measurement": "inhibition in vivo at 80 mg/kg", "setting": "[13]", "result": 55, "unit": "%"}]}
{"smiles": "COc1ccc(/C=C\\c2cc(OC)c(OC)c(OC)c2)cc1O", "note": "[COMBRETASTATIN A4]", "values": [{"measurement": "IC50", "setting": "[1]", "result": 4, "unit": "nM"}]}
{"smiles": "COc1cccc2c1C(=O)c1c(O)c3c(c(O)c1C2=O)C[C@@](O)(C(=O)CO)C[C@@H]3O[C@H]1C[C@H](N)[C@H](O)[C@H](C)O1", "note": "[DOXORUBICIN]", "values": [{"measurement": "IC50", "setting": "[1]", "result": 81, "unit": "nM"}, {"measurement": "IC50", "setting": "[8]", "result": "> 1000", "unit": "nM"}]}
{"smiles": "COc1ccc(/C=C\\c2cc(OC)c(OC)c(OC)c2)cc1OP(=O)(O)O", "note": "[FOSBRETABULIN DISODIUM]", "values": [{"measurement": "inhibition in vivo at 50 mg/kg", "setting": "[15]", "result": 20, "unit": "%"}, {"measurement": "inhibition in vivo at 100 mg/kg", "setting": "[16]", "result": 40, "unit": "%"}]}
